TRPC4 potent = allosteric potentiators of mouse TRPC4 channel; Q9QUQ5; HEK293 TRPC4beta/mu-opioid, DAMGO EC20, Fluo-4 Ca2+ flux; stronger effect = higher value; B-score at 10 µM; 0.42% of 310,000 active;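 active = B-score of calcium response area above 5 SD of library B-scores, with initial fluorescence ratio within 5 SD of library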;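 also: B-score of integrated fluorescence ratio over time as area under calcium response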
TRPC6 act = activators of mouse TRPC6 channel; Q61143; HEK293-TRPC6 membrane potential dye fluorescence; stronger effect = higher value; B-score at 10 µM; 0.13% of 310,000 active;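 active = B-score of the integrated fluorescence ratio above library mean plus 3 SD, and starting fluorescence ratio within library mean plus 5 SD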;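 also: higher score means more depolarization so channel activation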
TRPC6 inh = inhibitors of mouse TRPC6 channel. HEK293-TRPC6, membrane potential dye, ACh-evoked depolarization; stronger effect = lower value. B-score at 10 µM. 1.1% of 310,000 active. AID 2553;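 active = B-score under library mean minus 3 SD, initial fluorescence not abnormally high, positive integrated signal ratio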;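 also: B-score derived from integrated fluorescence ratio over the kinetic read; more negative B-score means stronger inhibition of depolarization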
TRPC4 inh = inhibitors of mouse TRPC4 channel. 0.39% of 300,000 active. Q9QUQ5. B-score at 10 µM. HEK293 TRPC4beta/mu-opioid, DAMGO-evoked Fluo4 calcium flux; stronger effect = lower value;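 active = B-score over 3 SD under the library average, no early fluorescence shift, positive overall ratio signal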
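Material: HEK293 cells with stable TRPC4beta plus mu-opioid receptor expression / Probe or stimulus: DAMGO in two steps, submaximal then maximal / Compound: single concentration per test compound / Technique: kinetic Fluo4 fluorescence imaging of calcium influx / Read-out: per-well B score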
Pemphigus Ab inh = inhibitors of pemphigus antibody binding to human desmoglein-3 | P32926 | DSG3-coupled beads, scFv-anti-DSG3-GFP binding, flow cytometry; stronger effect = lower value | binding (percent of control), % at 10 µM | 0.48% of 310,000 active;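 active = binding more than 3 SD below its plate's average and above zero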;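 also: hits lower antibody fragment binding to DSG3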
Target sequence (P32926 whole entry, looked up, the tested form may be a part): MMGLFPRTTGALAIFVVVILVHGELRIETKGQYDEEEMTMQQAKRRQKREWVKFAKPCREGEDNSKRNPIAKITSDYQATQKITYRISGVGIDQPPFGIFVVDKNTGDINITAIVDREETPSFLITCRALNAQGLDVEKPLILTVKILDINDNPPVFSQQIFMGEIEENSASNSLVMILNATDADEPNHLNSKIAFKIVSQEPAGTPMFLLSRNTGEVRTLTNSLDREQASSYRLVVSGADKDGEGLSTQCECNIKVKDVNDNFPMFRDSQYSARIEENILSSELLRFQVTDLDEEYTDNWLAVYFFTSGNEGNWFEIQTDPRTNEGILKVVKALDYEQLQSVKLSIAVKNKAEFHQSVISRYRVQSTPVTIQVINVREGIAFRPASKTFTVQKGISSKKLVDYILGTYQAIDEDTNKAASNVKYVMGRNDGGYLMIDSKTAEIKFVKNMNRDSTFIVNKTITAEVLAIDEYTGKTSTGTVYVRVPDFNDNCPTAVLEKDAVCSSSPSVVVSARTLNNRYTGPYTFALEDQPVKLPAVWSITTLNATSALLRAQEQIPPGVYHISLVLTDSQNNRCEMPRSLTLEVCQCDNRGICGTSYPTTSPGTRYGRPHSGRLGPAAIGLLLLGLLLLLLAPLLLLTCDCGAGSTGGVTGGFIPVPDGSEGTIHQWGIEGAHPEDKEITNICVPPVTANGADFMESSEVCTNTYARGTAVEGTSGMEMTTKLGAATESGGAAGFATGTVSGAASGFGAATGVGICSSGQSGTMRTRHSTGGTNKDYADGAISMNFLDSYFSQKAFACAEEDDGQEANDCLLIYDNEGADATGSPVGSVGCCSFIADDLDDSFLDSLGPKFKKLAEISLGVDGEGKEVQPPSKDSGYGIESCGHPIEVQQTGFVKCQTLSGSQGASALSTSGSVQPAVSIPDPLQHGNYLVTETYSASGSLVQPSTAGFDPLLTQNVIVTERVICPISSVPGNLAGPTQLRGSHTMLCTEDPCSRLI
TRPC4 agonist = opens the mouse TRPC4 cation channel; Q9QUQ5; HEK293 TRPC4beta/mu-opioid, Fluo4 calcium fluorescence; stronger effect = higher value; B-score at 10 µM; 0.49% of 310,000 active; AID 2237;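 active = B-score above 5 SD of library B-scores, and initial fluorescence ratio not above library mean plus 5 SD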;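 also: positive B-score marks a calcium rise read as TRPC4 activation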
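Assay system – TRPC4beta and mu-opioid receptor HEK293 stable cells · Measured by – Fluo4 fluorescence, kinetic · Schedule – dye loading 45 min room temperature, 110 s kinetic read · Read-out – B-scored integrated calcium fluorescence ratio · Controls – buffer and maximal DAMGO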
TRPC4 spec 2 = mouse TRPC4 off-target activity of TRPC6 inhibitors, second screen. 42% of 920 active. shares compounds with TRPC6 inh. inhibition, % at 10 µM. AID 2776. HEK293 TRPC4/MOR, membrane potential dye fluorescence; channel activated by saturating DAMGO dose;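 active = compounds whose fluorescence signal differed from control wells by over 3 SD, either direction, in both duplicate plates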
TRPC4 spec = mouse TRPC4 off-target activity of TRPC6 inhibitors; HEK293 TRPC4/mu-opioid, membrane potential fluorescence; shares compounds with TRPC6 inh; activity change, negative = inhibition, % at 10 µM; 61% of 920 active;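 active = rise or fall in signal beyond 3 SD of buffer-only wells in both replicate plates, either sign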;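 also: integrated kinetic ratio of fluorescence range over baseline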
HEK293 MPD ctr 2-1 = parental HEK293 nonspecific activity of TRPC6 inhibitors, second screen; 31% of 920 active; signal change vs control, % at 10 µM; shares compounds with TRPC6 inh; parental HEK293 membrane potential dye fluorescence; maximal acetylcholine challenge after compound addition;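 active = membrane potential signal moving either way by over 3 SD of the maximum-effect control, in both duplicate plates, meaning non-specific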
HEK293 MPD ctr-1 = checks TRPC6 inhibitor effects in parental HEK293 cells. membrane potential signal change, % at 10 µM. 60% of 920 active. AID 2780. shares compounds with TRPC6 inh. parental HEK293 membrane potential dye fluorescence;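 active = membrane potential signal shifting up or down by more than 3 SD of buffer-only wells, on both duplicate plates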
HEK293 MPD ctr-2 = counter-screen for TRPC6 modulators: effect in parental HEK293 cells; 51% of 2,400 active; membrane potential dye fluorescence; membrane potential signal change, % at 10 µM; shares compounds with TRPC6 inh;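 active = membrane potential signal moves up or down beyond 5 SD from buffer-only wells, on both duplicate plates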
HEK293 MPD ctr 2-2 = second check of TRPC6 modulator effects in parental HEK293 cells. shares compounds with TRPC6 inh. membrane potential dye fluorescence; after compound, maximal acetylcholine stimulation. 14% of 2,400 active. inhibition, % at 10 µM;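 active = membrane potential signal drops by more than 5 SD from the mean control signal, in both duplicate plates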;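 also: plate controls were acetylcholine ECmax control wells for no effect and buffer only wells for full effect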
TRPC4 ctr mod = mouse TRPC4 off-target activity of TRPC6 modulators | shares compounds with TRPC6 inh | HEK293 TRPC4/mu-opioid, membrane potential fluorescence | percent change from control (negative = decrease, positive = increase), % at 10 µM | 69% of 2,400 active | AID 488927;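 active = membrane potential signal moved up or down beyond 5 SD of buffer control wells, in both duplicate plates, actives on both sides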;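 also: plate controls were assay buffer wells for no effect and DAMGO maximal-effect wells for full effect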
TRPC4 ctr inh 2 = mouse TRPC4 off-target activity of TRPC6 modulators, second screen | 55% of 2,400 active | inhibition, % at 10 µM | shares compounds with TRPC6 inh | AID 488928 | HEK293 TRPC4/mu-opioid, membrane potential dye fluorescence; stimulated with maximal-effect DAMGO;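 active = drop in membrane potential signal beyond 5 SD of the control wells in both duplicate plates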;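 also: TRPC4 counter screen for TRPC6 hits run under conditions tuned for TRPC6 not TRPC4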
TRPC6 inh conf = mouse TRPC6 inhibitor confirmation. inhibition, % at 10 µM. HEK293-TRPC6, membrane potential dye, ACh-evoked depolarization. AID 488960. shares compounds with TRPC6 inh. 43% of 3,300 active;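 active = fluorescence ratio falls more than 5 SD below the full-stimulation control mean, in both duplicate runs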;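 also: integrated fluorescence ratio of peak minus minimum over baseline after agonist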
TRPC6 act confirm = mouse TRPC6 activator confirmation | shares compounds with TRPC6 inh | HEK293-TRPC6 membrane potential dye fluorescence, FDSS | activation, % at 10 µM | 11% of 2,800 active | AID 488961;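 active = ratio signal rise beyond 5 SD above unstimulated control wells' mean, seen in both duplicate runs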;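 also: plate controls were buffer EC0 wells for no effect and acetylcholine ECmax response for full effect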
Active calls of the source: *; i = inactive; nt = no result shown. Hits are enriched below; roughly 2.5% of the tested compounds scored in any of these assays.

SMILES	TRPC4 potent	TRPC6 act	TRPC6 inh	TRPC4 inh	Pemphigus Ab inh	TRPC4 agonist	HEK293 MPD ctr-2	HEK293 MPD ctr 2-2	TRPC4 ctr mod	TRPC4 ctr inh 2	TRPC6 inh conf	TRPC6 act confirm	others
O=C(COC(=O)COc1ccc(Cl)cc1)NC1CCCC1	nt	nt	nt	nt	111	nt	nt	nt	nt	nt	nt	nt
Cc1ccc(C(=O)c2c3ccc(C(F)(F)F)cc3[n+]([O-])n2CCCN)cc1	i	i	-8.1*	i	104	i	nt	nt	nt	nt	76%*	i	TRPC4 spec 2=50%*;TRPC4 spec=-12%*;HEK293 MPD ctr 2-1=i;HEK293 MPD ctr-1=-158%*
COc1ccc2c(c1)c(C(=O)CN1CCN(Cc3ccccc3)CC1)c(C)n2C	i	i	-5.3*	i	96	i	i	i	-14%*	60%*	i	i
CCN(CC)CC#CCC(O)(c1ccccc1)C1CCCC1 (configuration not stated)	i	i	-6.5*	i	122	i	156%*	100%*	30%*	i	75%*	nt
CCN1C(=O)/C(=C/C=C2/Sc3ccccc3N2CCO)SC1=S	i	i	i	i	nt	i	nt	nt	nt	nt	nt	nt
Cc1ccc(C2=NN(C(=O)CNCCO)C(c3cccs3)C2)cc1 (configuration not stated)	i	i	i	i	100	i	nt	nt	nt	nt	nt	nt
FC(F)(F)c1cc(CCN2CCNC[C@@H]2Cc2ccccc2)cc(C(F)(F)F)c1	i	i	-5.6*	i	115	i	i	i	i	48%*	i	i
Cc1cc(OCCN2CCOCC2)ccc1C(C)C	i	i	i	i	106	i	nt	nt	nt	nt	nt	nt
C/C=C(\C)CN1CCC(n2nccc2NC(=O)c2ccc3c(c2)OCO3)CC1	i	i	i	i	95	i	nt	nt	nt	nt	nt	nt
CC(=O)c1ccc(Nc2cc(C)nc3ccc(C)cc23)cc1	i	i	-9.5*	i	99	i	nt	nt	nt	nt	i	i	TRPC4 spec 2=77%*;TRPC4 spec=-12%*;HEK293 MPD ctr 2-1=14%*;HEK293 MPD ctr-1=-276%*
CSc1nc(N)c2c3c(sc2n1)CN(C)CC3	i	i	-7*	i	94	i	-124%*	i	-25%*	i	i	i
C/C(=N\NC(=O)Cn1nc(C)cc1C)c1ccc([N+](=O)[O-])cc1	i	i	i	i	106	i	nt	nt	nt	nt	nt	nt
Cn1cnc(C(=O)N2CCc3ccccc3C2)c1C(=O)N1CCc2ccccc2C1	nt	nt	nt	nt	106	nt	nt	nt	nt	nt	nt	nt
O=C(NC(C(=O)N/N=C/c1ccncc1)c1n[nH]c(=O)c2ccccc12)c1ccccc1 (configuration not stated)	i	i	i	i	100	i	nt	nt	nt	nt	nt	nt
CCOC(=O)c1c(N)c2cc([N+](=O)[O-])ccc2n1C	i	i	i	i	nt	i	nt	nt	nt	nt	nt	nt
CCN(CC)CCNC(=O)c1ccc2c(=O)n(C3CCCC3)c(=S)[nH]c2c1	i	i	-6.8*	i	103	i	nt	nt	nt	nt	i	i	TRPC4 spec 2=i;TRPC4 spec=i;HEK293 MPD ctr 2-1=i;HEK293 MPD ctr-1=i
CN1CCC(OC(c2ccccc2)c2ccccc2)CC1	i	i	-6.6*	i	104	i	nt	nt	nt	nt	66%*	nt	TRPC4 spec 2=i;TRPC4 spec=8.7%*;HEK293 MPD ctr 2-1=-5.0%*;HEK293 MPD ctr-1=11%*
O=C(NNS(=O)(=O)c1ccc2ccccc2c1)C1CCN(Cc2ccccc2)CC1	i	i	-18*	i	104	i	nt	nt	nt	nt	83%*	nt	TRPC4 spec 2=i;TRPC4 spec=4.8%*;HEK293 MPD ctr 2-1=0.0%*;HEK293 MPD ctr-1=5.2%*
Cc1ccc(S(=O)(=O)N2CCN(Cc3ccccc3)CC2)s1	nt	nt	nt	nt	98	nt	nt	nt	nt	nt	nt	nt
COc1ccccc1CCC(=O)Nc1cccc(S(=O)(=O)N2CCCC2)c1	i	i	i	i	112	i	nt	nt	nt	nt	nt	nt
CC(C)NC(=O)NC(=O)COC(=O)Cc1c(F)cccc1Cl	i	i	i	i	100	i	nt	nt	nt	nt	nt	nt
CCCn1nc([N+](=O)[O-])c(C(C#N)c2nc3ccccc3s2)c(Cl)c1=O (configuration not stated)	i	i	-13*	i	108	i	-210%*	i	-36%*	83%*	66%*	i
CCc1nnc(NC(=O)CCn2cnc3ccccc3c2=O)s1	i	i	i	i	nt	i	nt	nt	nt	nt	nt	nt
O=C(CC1NCCNC1=O)Nc1ccc([N+](=O)[O-])cc1 (configuration not stated)	i	i	i	i	102	i	nt	nt	nt	nt	nt	nt
CC(C)(C)c1ccc(OCCCCCCN2CCNCC2)cc1	i	i	-7.7*	i	127	i	nt	nt	nt	nt	61%*	i	TRPC4 spec 2=52%*;TRPC4 spec=-0.1%*;HEK293 MPD ctr 2-1=i;HEK293 MPD ctr-1=2.7%*
CC(C)(c1ccccc1)c1ccc(OCCCN2CCNCC2)cc1	i	i	-6.8*	i	89	i	nt	nt	nt	nt	i	i	TRPC4 spec 2=34%*;TRPC4 spec=i;HEK293 MPD ctr 2-1=i;HEK293 MPD ctr-1=2.3%*
COCCNC(=O)C(=O)NCC(c1ccc2c(c1)OCO2)N1CCN(c2ccc(F)cc2)CC1 (configuration not stated)	i	i	i	i	99	i	nt	nt	nt	nt	nt	nt

Compound activity as filed in PubChem.
